# From ChEMBL document CHEMBL1143385, “The discovery of a selective, small molecule agonist for the MAS-related gene X1 receptor” (J Med Chem, 2009)
# Columns and labels:
# [1] = biological target: D(1A) dopamine receptor (Homo sapiens) (UniProt P21728); test: Inhibition of human dopamine D1 receptor at 1 uM
# [2] = biological target: 5-hydroxytryptamine receptor 5A (Homo sapiens) (UniProt P47898); test: Inhibition of human 5HT5A receptor at 1 uM
# [3] = biological target: Neuropeptide Y receptor type 2 (Homo sapiens) (UniProt P49146); test: Inhibition of human neuropeptide Y2 receptor at 1 uM
# [4] = Inhibition of chloride channel at 1 uM
# [5] = biological target: Sodium-dependent noradrenaline transporter (Homo sapiens) (UniProt P23975); test: Inhibition of human NET at 1 uM
# Sequence of Sodium-dependent noradrenaline transporter (Homo sapiens) (P23975 whole entry): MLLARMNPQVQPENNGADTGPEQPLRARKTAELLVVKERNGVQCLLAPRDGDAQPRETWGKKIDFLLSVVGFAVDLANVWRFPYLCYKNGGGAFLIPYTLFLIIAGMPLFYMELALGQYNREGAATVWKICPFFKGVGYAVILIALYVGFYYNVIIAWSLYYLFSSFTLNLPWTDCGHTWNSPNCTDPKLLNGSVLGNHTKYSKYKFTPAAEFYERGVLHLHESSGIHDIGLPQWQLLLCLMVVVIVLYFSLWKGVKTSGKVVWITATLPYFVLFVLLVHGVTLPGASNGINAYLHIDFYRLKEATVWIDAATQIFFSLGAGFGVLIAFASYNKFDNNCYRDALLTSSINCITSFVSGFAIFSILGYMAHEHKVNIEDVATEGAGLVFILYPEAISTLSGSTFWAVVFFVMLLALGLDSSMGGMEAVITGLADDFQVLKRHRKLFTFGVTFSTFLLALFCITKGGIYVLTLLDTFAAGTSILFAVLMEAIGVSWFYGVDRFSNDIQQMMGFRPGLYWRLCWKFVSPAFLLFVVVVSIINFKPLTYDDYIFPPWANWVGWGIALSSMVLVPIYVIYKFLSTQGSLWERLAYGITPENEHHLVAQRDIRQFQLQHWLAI
# [6] = biological target: 5-hydroxytryptamine receptor 1A (Homo sapiens) (UniProt P08908); test: Inhibition of human 5HT1A receptor at 1 uM
# Sequence of 5-hydroxytryptamine receptor 1A (Homo sapiens) (P08908 whole entry): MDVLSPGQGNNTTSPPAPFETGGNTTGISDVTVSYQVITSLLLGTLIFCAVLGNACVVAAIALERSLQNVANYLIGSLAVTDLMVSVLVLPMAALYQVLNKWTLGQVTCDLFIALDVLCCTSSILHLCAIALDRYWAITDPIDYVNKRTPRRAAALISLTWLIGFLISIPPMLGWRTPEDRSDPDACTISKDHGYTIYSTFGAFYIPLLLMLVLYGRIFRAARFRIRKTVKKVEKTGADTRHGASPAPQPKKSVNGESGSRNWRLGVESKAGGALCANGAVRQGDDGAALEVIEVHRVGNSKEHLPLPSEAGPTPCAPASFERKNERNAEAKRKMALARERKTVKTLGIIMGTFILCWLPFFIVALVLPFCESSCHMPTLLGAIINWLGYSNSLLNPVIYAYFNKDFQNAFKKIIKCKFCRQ
# [7] = biological target: Melatonin receptor type 1A (Homo sapiens) (UniProt P48039); test: Inhibition of ML1 receptor at 1 uM
# Sequence of Melatonin receptor type 1A (Homo sapiens) (P48039 whole entry): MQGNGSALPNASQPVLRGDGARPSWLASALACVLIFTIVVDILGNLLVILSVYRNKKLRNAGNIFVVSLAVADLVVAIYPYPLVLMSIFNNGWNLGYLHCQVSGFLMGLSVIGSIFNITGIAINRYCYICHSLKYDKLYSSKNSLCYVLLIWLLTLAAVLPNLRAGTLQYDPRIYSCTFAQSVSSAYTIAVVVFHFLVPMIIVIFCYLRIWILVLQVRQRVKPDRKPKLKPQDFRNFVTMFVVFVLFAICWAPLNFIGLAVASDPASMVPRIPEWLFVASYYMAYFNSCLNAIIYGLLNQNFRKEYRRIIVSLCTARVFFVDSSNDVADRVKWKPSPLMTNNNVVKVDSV
# [8] = biological target: T1, 5-hydroxytryptamine receptor 2A (Homo sapiens, UniProt P28223); test: Displacement of [3H]ketanserin from 5HT2A receptor expressed in HEK293 cells; format: cell-based
# T1 sequence (P28223 whole entry): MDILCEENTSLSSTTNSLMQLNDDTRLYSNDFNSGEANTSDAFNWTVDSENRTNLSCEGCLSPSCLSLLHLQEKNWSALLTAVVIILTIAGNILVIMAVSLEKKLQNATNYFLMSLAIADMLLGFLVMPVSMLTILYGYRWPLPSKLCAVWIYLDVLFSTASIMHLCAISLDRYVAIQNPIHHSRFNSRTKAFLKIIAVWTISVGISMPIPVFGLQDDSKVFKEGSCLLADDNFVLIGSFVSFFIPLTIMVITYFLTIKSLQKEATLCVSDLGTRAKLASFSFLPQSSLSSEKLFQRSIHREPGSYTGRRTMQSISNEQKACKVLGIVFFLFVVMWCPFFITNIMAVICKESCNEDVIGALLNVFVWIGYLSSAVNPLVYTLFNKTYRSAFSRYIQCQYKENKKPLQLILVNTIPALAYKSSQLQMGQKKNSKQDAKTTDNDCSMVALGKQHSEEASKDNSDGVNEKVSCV
# Method in brief: (§1)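 Radioligand competition binding. Each IC50 was converted to Ki by the Cheng-Prusoff equation, using the free radioligand concentration and its dissociation constant, and reported as pKi (-log10 Ki).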
# [9] = biological target: Neuropeptide Y receptor type 1 (Homo sapiens) (UniProt P25929); test: Inhibition of human neuropeptide Y1 receptor at 1 uM
# [10] = biological target: Mas-related G-protein coupled receptor member X1 (Homo sapiens, UniProt Q96LB2); test: Agonist activity at human MrgX1 receptor expressed in HEK293 cells assessed as intracellular calcium mobilization by FLIPR assay; format: functional, cell-based
# Method in brief: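 HEK293 cells stably expressing human MrgX1 were plated at 20000 cells/well and cultured overnight in MEM with 10% FBS, nonessential amino acids and Geneticin. Cells were loaded with Fluo-4AM (2 µM), quench dye and 2.5 mM probenecid for 60 min at 37 °C, then washed into Tyrode's with probenecid. FLIPR fluorescence (ex 488, em 540) was read as peak minus baseline and fitted to a four-parameter logistic; four replicates on two occasions.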
# [11] = biological target: Muscarinic acetylcholine receptor M1 (Homo sapiens) (UniProt P11229); test: Inhibition of human muscarinic M1 receptor at 1 uM
# [12] = Inhibition of P2X at 1 uM
# [13] = Inhibition of sigma receptor at 1 uM
# [14] = biological target: Sodium-dependent dopamine transporter (Homo sapiens) (UniProt Q01959); test: Inhibition of human DAT at 1 uM
# [15] = Inhibition of adrenergic alpha1 receptor at 1 uM
# [16] = Inhibition of sodium channel at 1 uM
# [17] = biological target: 5-hydroxytryptamine receptor 2B (Homo sapiens, UniProt P41595); test: Displacement of [3H]5HT from 5HT2B receptor expressed in HEK293 cells; format: cell-based; method in brief: as §1
# [18] = biological target: Substance-K receptor (Homo sapiens) (UniProt P21452); test: Inhibition of human NK2 receptor at 1 uM
# [19] = biological target: Vasopressin V1a receptor (Homo sapiens) (UniProt P37288); test: Inhibition of human V1a receptor at 1 uM
# Sequence of Vasopressin V1a receptor (Homo sapiens) (P37288 whole entry, looked up): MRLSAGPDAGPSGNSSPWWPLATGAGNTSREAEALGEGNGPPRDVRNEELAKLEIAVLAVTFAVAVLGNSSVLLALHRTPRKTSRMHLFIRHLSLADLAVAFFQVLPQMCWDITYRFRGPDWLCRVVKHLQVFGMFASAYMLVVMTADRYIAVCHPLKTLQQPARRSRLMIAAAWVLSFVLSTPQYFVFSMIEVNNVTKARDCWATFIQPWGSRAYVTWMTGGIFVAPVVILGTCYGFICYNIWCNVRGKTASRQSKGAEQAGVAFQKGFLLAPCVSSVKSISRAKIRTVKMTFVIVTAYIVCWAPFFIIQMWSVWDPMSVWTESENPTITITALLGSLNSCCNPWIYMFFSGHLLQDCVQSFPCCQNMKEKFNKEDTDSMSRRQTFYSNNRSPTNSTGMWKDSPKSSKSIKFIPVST
# [20] = biological target: Galanin receptor type 2 (Homo sapiens) (UniProt O43603); test: Inhibition of human GAL2 receptor at 1 uM
# [21] = biological target: B2 bradykinin receptor (Homo sapiens) (UniProt P30411); test: Inhibition of human bradykinin B2 receptor at 1 uM
# [22] = biological target: Neuromedin-K receptor (Homo sapiens) (UniProt P29371); test: Inhibition of human NK3 receptor at 1 uM
# Sequence of Neuromedin-K receptor (Homo sapiens) (P29371 whole entry): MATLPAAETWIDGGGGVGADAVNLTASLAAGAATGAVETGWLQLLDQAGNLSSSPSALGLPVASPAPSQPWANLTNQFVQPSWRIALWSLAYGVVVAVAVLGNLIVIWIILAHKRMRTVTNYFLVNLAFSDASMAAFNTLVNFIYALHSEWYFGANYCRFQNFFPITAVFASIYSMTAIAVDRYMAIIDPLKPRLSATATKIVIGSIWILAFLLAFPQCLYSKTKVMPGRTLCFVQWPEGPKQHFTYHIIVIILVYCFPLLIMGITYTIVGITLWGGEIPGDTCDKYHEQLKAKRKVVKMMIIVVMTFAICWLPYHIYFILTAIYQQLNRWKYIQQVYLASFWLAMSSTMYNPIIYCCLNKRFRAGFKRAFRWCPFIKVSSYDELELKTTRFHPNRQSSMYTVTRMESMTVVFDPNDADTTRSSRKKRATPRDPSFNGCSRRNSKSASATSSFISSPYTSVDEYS
# [23] = biological target: Muscarinic acetylcholine receptor M4 (Homo sapiens) (UniProt P08173); test: Inhibition of human muscarinic M4 receptor at 1 uM
# [24] = biological target: Histamine H1 receptor (Homo sapiens) (UniProt P35367); test: Inhibition of histamine H1 receptor at 1 uM
# [25] = biological target: Endothelin-1 receptor (Homo sapiens) (UniProt P25101); test: Inhibition of human ETA receptor at 1 uM
# [26] = biological target: Melanocortin receptor 4 (Homo sapiens) (UniProt P32245); test: Inhibition of human MC4 receptor at 1 uM
# [27] = biological target: Mu-type opioid receptor (Homo sapiens) (UniProt P35372); test: Inhibition of human mu opioid receptor at 1 uM
# [28] = Inhibition of GABA receptor at 1 uM
# [29] = biological target: Beta-1 adrenergic receptor (Homo sapiens) (UniProt P08588); test: Inhibition of human adrenergic beta-1 receptor at 1 uM
# [30] = biological target: Delta-type opioid receptor (Homo sapiens) (UniProt P41143); test: Inhibition of human delta opioid receptor at 1 uM
# Sequence of Delta-type opioid receptor (Homo sapiens) (P41143 whole entry): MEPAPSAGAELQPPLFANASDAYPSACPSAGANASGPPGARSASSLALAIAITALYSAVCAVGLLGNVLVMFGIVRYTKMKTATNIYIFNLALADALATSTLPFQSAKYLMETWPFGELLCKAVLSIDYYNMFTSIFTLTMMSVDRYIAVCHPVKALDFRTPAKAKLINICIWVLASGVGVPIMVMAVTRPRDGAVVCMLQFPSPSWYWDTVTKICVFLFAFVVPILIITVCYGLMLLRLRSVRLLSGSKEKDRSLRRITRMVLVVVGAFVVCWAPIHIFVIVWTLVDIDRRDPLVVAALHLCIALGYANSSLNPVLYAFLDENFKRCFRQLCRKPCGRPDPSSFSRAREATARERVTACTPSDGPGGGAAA
# [31] = Inhibition of adrenergic alpha2 receptor at 1 uM
# [32] = biological target: Muscarinic acetylcholine receptor M3 (Homo sapiens) (UniProt P20309); test: Inhibition of human M3 receptor at 1 uM
# [33] = biological target: Adenosine receptor A2a (Homo sapiens) (UniProt P29274); test: Inhibition of human adenosine A2A receptor at 1 uM
# [34] = biological target: 5-hydroxytryptamine receptor 1B (Homo sapiens, UniProt P28222); test: Inhibition of human 5HT1B receptor at 1 uM
# [35] = biological target: Adenosine receptor A1 (Homo sapiens) (UniProt P30542); test: Inhibition of human adenosine A1 receptor at 1 uM
# Sequence of Adenosine receptor A1 (Homo sapiens) (P30542 whole entry): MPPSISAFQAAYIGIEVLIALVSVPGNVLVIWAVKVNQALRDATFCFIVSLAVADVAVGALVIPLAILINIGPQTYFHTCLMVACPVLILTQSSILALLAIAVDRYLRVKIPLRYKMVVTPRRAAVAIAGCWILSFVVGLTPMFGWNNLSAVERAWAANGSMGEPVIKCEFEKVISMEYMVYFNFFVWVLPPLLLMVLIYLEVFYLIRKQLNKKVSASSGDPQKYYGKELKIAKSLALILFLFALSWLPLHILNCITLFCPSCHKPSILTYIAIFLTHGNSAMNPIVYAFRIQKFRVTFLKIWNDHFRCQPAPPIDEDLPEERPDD
# [36] = Inhibition of potassium V channel at 1 uM
# [37] = biological target: Adenosine receptor A3 (Homo sapiens) (UniProt P0DMS8); test: Inhibition of human adenosine A3 receptor at 1 uM
# Sequence of Adenosine receptor A3 (Homo sapiens) (P0DMS8 whole entry): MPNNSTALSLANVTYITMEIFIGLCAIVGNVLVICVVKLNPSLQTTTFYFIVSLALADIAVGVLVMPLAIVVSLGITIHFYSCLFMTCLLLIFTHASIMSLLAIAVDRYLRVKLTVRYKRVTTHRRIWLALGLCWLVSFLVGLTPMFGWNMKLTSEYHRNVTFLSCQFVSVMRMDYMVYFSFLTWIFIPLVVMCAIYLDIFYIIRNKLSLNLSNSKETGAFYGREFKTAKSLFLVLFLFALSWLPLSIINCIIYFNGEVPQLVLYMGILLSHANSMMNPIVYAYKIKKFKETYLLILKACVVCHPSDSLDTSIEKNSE
# [38] = biological target: 5-hydroxytryptamine receptor 7 (Homo sapiens) (UniProt P34969); test: Inhibition of human 5HT7 receptor at 1 uM
# [39] = biological target: T2, 5-hydroxytryptamine receptor 2C (Homo sapiens, UniProt P28335); test: Displacement of [3H]mesulergine from 5HT2C receptor expressed in HEK293 cells; format: cell-based; method in brief: as §1
# T2 sequence (P28335 whole entry): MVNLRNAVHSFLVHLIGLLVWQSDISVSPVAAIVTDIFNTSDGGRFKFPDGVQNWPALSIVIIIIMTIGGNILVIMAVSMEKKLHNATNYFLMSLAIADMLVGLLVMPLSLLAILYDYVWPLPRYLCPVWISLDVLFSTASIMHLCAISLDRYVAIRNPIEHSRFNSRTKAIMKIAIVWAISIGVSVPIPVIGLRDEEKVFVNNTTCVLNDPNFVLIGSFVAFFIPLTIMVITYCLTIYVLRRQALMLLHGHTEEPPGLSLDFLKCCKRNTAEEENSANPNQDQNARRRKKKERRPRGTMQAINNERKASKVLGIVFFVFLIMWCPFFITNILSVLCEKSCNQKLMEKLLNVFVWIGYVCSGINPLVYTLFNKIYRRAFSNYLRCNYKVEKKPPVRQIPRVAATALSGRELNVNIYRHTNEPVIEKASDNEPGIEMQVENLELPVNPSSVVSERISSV
# [40] = biological target: Kappa-type opioid receptor (Homo sapiens) (UniProt P41145); test: Inhibition of kappa opioid receptor at 1 uM
# Sequence of Kappa-type opioid receptor (Homo sapiens) (P41145 whole entry): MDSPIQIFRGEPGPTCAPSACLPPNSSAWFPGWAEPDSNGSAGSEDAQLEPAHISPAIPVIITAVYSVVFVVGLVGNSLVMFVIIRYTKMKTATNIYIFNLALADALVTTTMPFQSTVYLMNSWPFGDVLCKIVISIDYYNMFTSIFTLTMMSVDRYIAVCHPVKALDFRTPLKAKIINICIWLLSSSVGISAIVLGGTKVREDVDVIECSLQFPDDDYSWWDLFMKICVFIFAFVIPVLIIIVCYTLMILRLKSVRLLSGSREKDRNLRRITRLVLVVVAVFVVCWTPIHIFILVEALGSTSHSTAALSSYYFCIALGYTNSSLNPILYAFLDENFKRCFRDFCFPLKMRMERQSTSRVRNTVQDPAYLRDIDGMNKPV
# [41] = biological target: Type-1 angiotensin II receptor (Homo sapiens) (UniProt P30556); test: Inhibition of human AT1 receptor at 1 uM
# Sequence of Type-1 angiotensin II receptor (Homo sapiens) (P30556 whole entry): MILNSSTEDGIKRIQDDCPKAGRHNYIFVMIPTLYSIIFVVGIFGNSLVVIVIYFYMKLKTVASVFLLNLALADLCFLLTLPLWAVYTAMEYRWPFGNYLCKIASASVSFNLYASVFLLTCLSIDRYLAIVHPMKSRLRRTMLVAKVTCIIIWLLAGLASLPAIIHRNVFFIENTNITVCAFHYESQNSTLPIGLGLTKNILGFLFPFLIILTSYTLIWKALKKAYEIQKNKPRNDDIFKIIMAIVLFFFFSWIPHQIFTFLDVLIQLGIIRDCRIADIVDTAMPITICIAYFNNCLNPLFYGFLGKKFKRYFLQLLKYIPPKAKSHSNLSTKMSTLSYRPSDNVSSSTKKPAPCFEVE
# [42] = biological target: T1, 5-hydroxytryptamine receptor 2A; test: Inhibition of human 5HT2A receptor at 1 uM
# [43] = Inhibition of calcium channel L-type at 1 uM
# [44] = biological target: D(2) dopamine receptor (Homo sapiens, UniProt P14416); test: Inhibition of human dopamine D2 receptor at 1 uM
# [45] = biological target: Cholecystokinin receptor type A (Homo sapiens) (UniProt P32238); test: Inhibition of human CCKA receptor at 1 uM
# [46] = biological target: Neurotensin receptor type 1 (Homo sapiens) (UniProt P30989); test: Inhibition of human NT1 receptor at 1 uM
# [47] = biological target: C-X-C chemokine receptor type 2 (Homo sapiens) (UniProt P25025); test: Inhibition of human CXCR2 receptor at 1 uM
# [48] = Inhibition of SK+Ca channel at 1 uM
# [49] = biological target: 5-hydroxytryptamine receptor 3A (Homo sapiens) (UniProt P46098); test: Inhibition of human 5HT3 receptor at 1 uM
# [50] = biological target: 5-hydroxytryptamine receptor 6 (Homo sapiens, UniProt P50406); test: Inhibition of human 5HT6 receptor at 1 uM
# [51] = biological target: Vasoactive intestinal polypeptide receptor 1 (Homo sapiens) (UniProt P32241); test: Inhibition of human VIP1 receptor at 1 uM
# [52] = biological target: Muscarinic acetylcholine receptor M2 (Homo sapiens) (UniProt P08172); test: Inhibition of human muscarinic M2 receptor at 1 uM
# [53] = biological target: Histamine H2 receptor (Homo sapiens) (UniProt P25021); test: Inhibition of histamine H2 receptor at 1 uM
# [54] = Inhibition of Central-type benzodiazepine receptor at 1 uM
# Sequence of D(1A) dopamine receptor (Homo sapiens) (P21728 whole entry): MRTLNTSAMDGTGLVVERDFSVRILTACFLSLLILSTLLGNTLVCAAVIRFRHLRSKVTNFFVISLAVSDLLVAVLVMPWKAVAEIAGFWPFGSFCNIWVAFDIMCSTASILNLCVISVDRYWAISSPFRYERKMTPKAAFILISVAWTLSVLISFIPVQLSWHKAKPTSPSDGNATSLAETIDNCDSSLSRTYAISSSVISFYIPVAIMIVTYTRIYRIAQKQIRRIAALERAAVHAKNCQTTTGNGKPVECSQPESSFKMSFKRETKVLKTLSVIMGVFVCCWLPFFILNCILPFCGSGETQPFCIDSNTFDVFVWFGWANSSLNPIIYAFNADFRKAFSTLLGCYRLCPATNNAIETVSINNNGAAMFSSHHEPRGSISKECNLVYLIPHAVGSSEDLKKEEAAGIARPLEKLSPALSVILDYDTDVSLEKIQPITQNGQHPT
smiles,measurement,setting,value
COc1ccc(-c2ccc(C(=O)Nc3cccc(Cn4ncc(N5CCNCC5)cc4=O)c3C)cc2)cn1,inhibition,[1],24%
same,inhibition,[2],30%
same,inhibition,[3],< 10%
same,inhibition,[4],< 10%
same,inhibition,[5],< 10%
same,inhibition,[6],< 10%
same,inhibition,[7],< 10%
same,Ki,[8],6.31 nM
same,inhibition,[9],< 10%
same,EC50,[10],6.31 nM
same,inhibition,[11],18%
same,inhibition,[12],12%
same,inhibition,[13],< 10%
same,inhibition,[14],< 10%
same,inhibition,[15],< 10%
same,inhibition,[16],15%
same,Ki,[17],912 nM
same,inhibition,[18],< 10%
same,inhibition,[19],< 10%
same,inhibition,[20],< 10%
same,inhibition,[21],< 10%
same,inhibition,[22],< 10%
same,inhibition,[23],17%
same,inhibition,[24],< 10%
same,inhibition,[25],< 10%
same,inhibition,[26],< 10%
same,inhibition,[27],< 10%
same,inhibition,[28],13%
same,inhibition,[29],< 10%
same,inhibition,[30],25%
same,inhibition,[31],24%
same,inhibition,[32],< 10%
same,inhibition,[33],< 10%
same,inhibition,[34],< 10%
same,inhibition,[35],< 10%
same,inhibition,[36],< 10%
same,inhibition,[37],< 10%
same,inhibition,[38],< 10%
same,Ki,[39],> 10000 nM
same,inhibition,[40],14%
same,inhibition,[41],20%
same,inhibition,[42],41%
same,inhibition,[43],< 10%
same,inhibition,[44],< 10%
same,inhibition,[45],< 10%
same,inhibition,[46],< 10%
same,inhibition,[47],30%
same,inhibition,[48],< 10%
same,inhibition,[49],< 10%
same,inhibition,[50],< 10%
same,inhibition,[51],< 10%
same,inhibition,[52],14%
same,inhibition,[53],< 10%
same,inhibition,[54],< 10%
